Assays:
[1] = target: Adenosine receptor A2a (Rattus norvegicus) (UniProt P30543); assay: (§1) Displacement of [3H]-NECA from A2A receptor in rat striatal membrane in presence of A1 receptor agonist N6-cyclopentyladenosine; assay type: cell membranes; parameters: concentration or dose not given beside the values; conditions: Striatum, concentration not given here
Summary of the method: (§2)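 Competition binding against [3H]NECA (Kd 15.3 nM) on rat striatal membranes, with the A1 agonist CPA present to suppress A1 binding. Nonspecific binding set with 100 µM CPA. Eight concentrations from 0 to 100 µM. Ki from the IC50 of a sigmoidal fit, in triplicate, mean ± SEM. Otherwise percent displacement at 100 µM.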

Adenosine receptor A2a = Adenosine receptor A2a (Rattus norvegicus, UniProt P30543); assay: as §1; assay type: cell membranes, Striatum; summary of the method: as §2
Adenosine receptor A2a, sequence (P30543 whole entry): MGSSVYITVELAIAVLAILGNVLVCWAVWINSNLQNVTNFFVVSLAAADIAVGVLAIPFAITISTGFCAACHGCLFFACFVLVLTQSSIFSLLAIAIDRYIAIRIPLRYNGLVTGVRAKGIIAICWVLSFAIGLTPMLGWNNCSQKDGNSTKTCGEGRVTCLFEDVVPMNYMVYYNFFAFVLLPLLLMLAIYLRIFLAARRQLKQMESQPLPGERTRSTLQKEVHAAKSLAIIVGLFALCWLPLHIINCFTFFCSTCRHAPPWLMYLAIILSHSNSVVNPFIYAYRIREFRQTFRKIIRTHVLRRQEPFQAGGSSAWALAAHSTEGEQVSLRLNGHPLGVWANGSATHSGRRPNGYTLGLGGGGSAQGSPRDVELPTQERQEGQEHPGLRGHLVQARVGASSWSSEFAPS

Adenosine receptor A1 [2] = target: T1, Adenosine receptor A1 (Rattus norvegicus, UniProt P25099); assay: (§3) Displacement of [3H]-DPCPX from A1 receptor in rat whole brain membrane; assay type: cell membranes
T1 sequence (P25099 whole entry): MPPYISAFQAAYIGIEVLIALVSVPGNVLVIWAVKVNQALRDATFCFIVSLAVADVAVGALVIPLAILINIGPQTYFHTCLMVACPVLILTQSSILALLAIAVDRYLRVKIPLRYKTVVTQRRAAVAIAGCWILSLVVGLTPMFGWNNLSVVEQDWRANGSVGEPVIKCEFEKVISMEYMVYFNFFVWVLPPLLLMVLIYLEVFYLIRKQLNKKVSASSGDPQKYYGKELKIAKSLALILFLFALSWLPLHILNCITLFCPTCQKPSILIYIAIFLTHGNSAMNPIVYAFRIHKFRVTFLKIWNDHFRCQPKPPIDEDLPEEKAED
Summary of the method: (§4)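 Competition binding against [3H]DPCPX (Kd 0.36 nM) on rat whole brain membranes. Nonspecific binding set with 100 µM CPA. Eight test concentrations from 0 to 100 µM. IC50 from a sigmoidal fit of specific binding against log concentration, converted to Ki. Run in triplicate, mean ± SEM. Where no full curve was obtained, percent displacement of radioligand at 100 µM is given.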

[3] = target: T2, Adenosine receptor A1 (Rattus norvegicus) (UniProt P25099); assay: as §3; assay type: cell membranes; parameters: concentration or dose not given beside the values; conditions: concentration not given here; summary of the method: as §4
T2 sequence (whole entry): T1 sequence (P25099 whole entry)

[4] = Displacement of [3H]CGS21680 from A2A receptor in bovine striatal membrane; assay type: cell membranes, Bos taurus, Striatum
[5] = target: T3, Adenosine receptor A1 (Homo sapiens) (UniProt P30542); assay: Displacement of [3H]-DPCPX from recombinant human A1 receptor expressed in CHOK1 cells at 100 uM measured after 30 mins by liquid scintillation counting method relative to control; assay type: cell-based
T3 sequence (whole entry): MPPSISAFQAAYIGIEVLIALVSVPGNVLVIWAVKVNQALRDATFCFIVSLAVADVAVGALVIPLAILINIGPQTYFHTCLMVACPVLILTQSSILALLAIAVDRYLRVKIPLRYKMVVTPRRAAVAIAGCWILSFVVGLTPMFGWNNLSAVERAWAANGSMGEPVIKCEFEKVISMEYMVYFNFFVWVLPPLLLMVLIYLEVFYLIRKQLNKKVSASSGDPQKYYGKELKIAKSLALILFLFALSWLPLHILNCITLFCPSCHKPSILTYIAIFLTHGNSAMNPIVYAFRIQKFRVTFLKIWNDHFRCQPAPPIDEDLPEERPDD

[6] = target: T2, Adenosine receptor A1 (Rattus norvegicus); assay: Ratio of Ki for adenosine receptor A1 in rat brain membrane in presence of GTP to Ki for adenosine receptor A1 in rat brain membrane in absence of GTP; assay type: cell membranes
Summary of the method: (§5)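 GTP shift test on rat whole brain membranes. [3H]DPCPX binding is run without GTP and with 100 µM GTP added. Ki is taken from a sigmoidal competition curve in each condition, in triplicate. The shift is Ki with GTP divided by Ki without GTP.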

Adenosine receptor A1 [7] = target: T1, Adenosine receptor A1; assay: Displacement of [3H]-DPCPX from A1 receptor in rat whole brain membrane assessed as effect on GTP shift in presence of 100 uM GTP; assay type: cell membranes; summary of the method: as §5

Adenosine receptor A2a (Rattus norvegicus), sequence (P30543 whole entry): as the sequence (P30543 whole entry) above

## Brc1ccc(-c2nc3ccccn3c2NC2CCCCC2)cc1
[1]
  inhibition: 54%
Adenosine receptor A2a
  Ki: > 100 µM
Adenosine receptor A1 [2]
  Ki: 3.9 µM

## Oc1ccc(-c2nc3ccccn3c2NC2CCCCC2)cc1
[1]
  inhibition: 27%
Adenosine receptor A2a
  Ki: > 100 µM
Adenosine receptor A1 [2]
  Ki: 5.53 µM

## Clc1ccc(-c2nc3ccccn3c2NC2CCCCC2)cc1
[1]
  inhibition: 64%
Adenosine receptor A2a
  Ki: > 100 µM
Adenosine receptor A1 [2]
  Ki: > 100 µM
[3]
  inhibition: 61%

## COc1ccc(-c2cn3ccccc3n2)cc1
[1]
  inhibition: 61%
Adenosine receptor A2a
  Ki: > 100 µM
Adenosine receptor A1 [2]
  Ki: > 100 µM
[3]
  inhibition: 76%

## FC(F)(F)c1ccc(-c2nc3ccccn3c2NC2CCCCC2)cc1
[1]
  inhibition: 74%
Adenosine receptor A2a
  Ki: > 100 µM
Adenosine receptor A1 [2]
  Ki: > 100 µM
[3]
  inhibition: 76%

## O=[N+]([O-])c1ccc(-c2nc3ccccn3c2NC2CCCCC2)cc1
[1]
  inhibition: 69%
Adenosine receptor A2a
  Ki: > 100 µM
Adenosine receptor A1 [2]
  Ki: > 100 µM
[3]
  inhibition: 99%

## O=C(Nc1nc(-c2ccccc2)nc2nc(-c3ccccc3)cn12)C1CCCC1
[4]
  Ki: 2.5 µM

## CC(=O)Nc1nc(-c2ccccc2)nc2nc(C)cn12
[4]
  Ki: > 10 µM

## c1ccc(-c2nc3ccccn3c2NC2CCCCC2)cc1
[1]
  inhibition: 77%
Adenosine receptor A2a
  Ki: > 100 µM
Adenosine receptor A1 [2]
  Ki: > 100 µM
[3]
  inhibition: 57%

## Brc1ccc(-c2cn3ccccc3n2)cc1
[1]
  inhibition: 87%
Adenosine receptor A2a
  Ki: > 100 µM
Adenosine receptor A1 [2]
  Ki: > 100 µM
[3]
  inhibition: 86%

## Oc1ccc(-c2cn3ccccc3n2)cc1
[1]
  inhibition: 85%
Adenosine receptor A2a
  Ki: > 100 µM
Adenosine receptor A1 [2]
  Ki: > 100 µM
[3]
  inhibition: 47%

## c1ccn2ccnc2c1
[1]
  inhibition: 75%
Adenosine receptor A2a
  Ki: > 100 µM
Adenosine receptor A1 [2]
  Ki: > 100 µM
[3]
  inhibition: 100%

## Fc1ccc(-c2nc3ccccn3c2NC2CCCCC2)cc1
[1]
  inhibition: 90%
Adenosine receptor A2a
  Ki: > 100 µM
Adenosine receptor A1 [2]
  Ki: > 100 µM
[3]
  inhibition: 63%

## c1ccc(-c2cn3ccccc3n2)cc1
[1]
  inhibition: 52%
Adenosine receptor A2a
  Ki: > 100 µM
Adenosine receptor A1 [2]
  Ki: > 100 µM
[3]
  inhibition: 49%

## c1ccc(CNc2c(-c3ccccc3)nc3ccccn23)cc1
[5]
  inhibition: 89%

## COc1ccc(-c2nc3ccccn3c2NC2CCCCC2)cc1
[1]
  inhibition: 55%
Adenosine receptor A2a
  Ki: > 100 µM
Adenosine receptor A1 [2]
  Ki: 7.61 µM

## Nc1c(-c2ccccc2)nc2ccccn12
[1]
  inhibition: 86%
Adenosine receptor A2a
  Ki: > 100 µM
Adenosine receptor A1 [2]
  Ki: > 100 µM
[3]
  inhibition: 52%

## Cc1ccc(-c2nc3ccccn3c2NC2CCCCC2)cc1
[1]
  inhibition: 83%
Adenosine receptor A2a
  Ki: > 100 µM
[6]
  Ratio Ki: 0.97
Adenosine receptor A1 [7]
  Ki: 2 µM
Adenosine receptor A1 [2]
  Ki: 2.06 µM

## CC(=O)CNc1nc(-c2ccccc2)nc2nc(C)cn12
[4]
  Ki: > 10 µM

From ChEMBL document CHEMBL4052812, “Imidazo[1,2-α]pyridines possess adenosine A1 receptor affinity for the potential treatment of cognition in neurological disorders” (Bioorg Med Chem Lett, 2017)
